Reference: ChEMBL document CHEMBL1137298, “2-triazole-substituted adenosines: a new class of selective A3 adenosine receptor agonists, partial agonists, and antagonists” (J Med Chem, 2006)
Calls of active or inactive are those of the source. The rule behind the calls is not given here.

Tests used:
[1] = target: Adenosine receptor A2b (Homo sapiens) (UniProt P29275); test: Activity at human adenosine A2B receptor in CHO cells assessed as stimulation of cAMP production relative to NECA at 10 uM
Adenosine receptor A1 = target: T1, Adenosine receptor A1 (Homo sapiens, UniProt P30542); test: Displacement of [3H]CCPA from human Adenosine A1 receptor expressed in CHO cells; format: cell-based
T1 sequence (P30542 whole entry): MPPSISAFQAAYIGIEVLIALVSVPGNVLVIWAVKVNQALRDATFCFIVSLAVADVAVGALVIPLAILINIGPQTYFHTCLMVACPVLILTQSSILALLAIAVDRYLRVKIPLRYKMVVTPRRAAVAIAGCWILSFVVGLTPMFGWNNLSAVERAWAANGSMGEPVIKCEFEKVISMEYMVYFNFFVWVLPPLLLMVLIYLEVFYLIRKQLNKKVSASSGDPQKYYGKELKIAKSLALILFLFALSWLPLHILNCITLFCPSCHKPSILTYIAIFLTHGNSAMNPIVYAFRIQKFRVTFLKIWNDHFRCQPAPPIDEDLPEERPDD

Adenosine receptor A2a [2] = target: T2, Adenosine receptor A2a (Homo sapiens, UniProt P29274); test: Inhibition of [3H]CGS21680 binding to human Adenosine A2A receptor expressed in CHO cells at 10 uM; format: cell-based
Method in brief: (§1)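 Membranes from CHO cells stably transfected with human A1AR (radioligand [3H]CCPA) or human A2AAR (radioligand [3H]CGS21680), in Tris-HCl pH 7.4/MgCl2/EDTA buffer with adenosine deaminase. Compound tested at a fixed 10 µM. Result expressed as percent displacement of radioligand, n = 3 unless otherwise noted.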

Adenosine receptor A3 [3] = target: T3, Adenosine receptor A3 (Homo sapiens, UniProt P0DMS8); test: Displacement of [125I]AB-MECA from human Adenosine A3 receptor expressed in CHO cells; format: cell-based
T3 sequence (P0DMS8 whole entry): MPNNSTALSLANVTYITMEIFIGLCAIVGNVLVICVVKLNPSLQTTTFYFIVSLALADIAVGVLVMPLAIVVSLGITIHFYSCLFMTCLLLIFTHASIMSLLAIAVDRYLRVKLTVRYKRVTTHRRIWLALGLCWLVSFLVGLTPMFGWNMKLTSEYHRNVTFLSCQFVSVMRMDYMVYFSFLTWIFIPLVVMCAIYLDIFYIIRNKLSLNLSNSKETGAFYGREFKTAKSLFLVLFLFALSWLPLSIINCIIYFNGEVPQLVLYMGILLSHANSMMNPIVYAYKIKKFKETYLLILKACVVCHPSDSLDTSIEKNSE

[4] = target: Adenosine receptors; A1 & A3 (Homo sapiens) (UniProt P30542+P0DMS8); test: Selectivity for human adenosine A3 over human adenosine A1 receptor; format: protein assay
Adenosine receptor A3 [5] = target: T4, Adenosine receptor A3 (Rattus norvegicus, UniProt P28647); test: Displacement of [125I]AB-MECA from rat Adenosine A3 receptor expressed in CHO cells; format: cell-based
T4 sequence (P28647 whole entry): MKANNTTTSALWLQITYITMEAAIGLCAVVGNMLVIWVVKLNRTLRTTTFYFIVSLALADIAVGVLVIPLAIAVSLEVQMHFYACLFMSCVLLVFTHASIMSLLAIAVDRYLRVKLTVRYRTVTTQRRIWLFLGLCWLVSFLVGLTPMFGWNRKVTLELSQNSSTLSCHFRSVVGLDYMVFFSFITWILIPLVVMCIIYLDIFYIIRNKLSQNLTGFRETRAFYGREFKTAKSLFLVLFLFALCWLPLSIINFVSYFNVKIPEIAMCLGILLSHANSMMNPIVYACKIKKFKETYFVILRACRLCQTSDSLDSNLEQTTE
Method in brief: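 Membranes from CHO cells expressing rat A3AR, prepared in 50 mM Tris-HCl pH 7.4 with 10 mM MgCl2, 1 mM EDTA and 3 units/mL adenosine deaminase. Incubated with [125I]AB-MECA (0.5 nM final) and increasing compound concentrations for 60 min at 25 °C. Nonspecific binding defined with 10 µM NECA. GF/B filtration, gamma counting, Ki derived.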

Adenosine receptor A2a [6] = target: T2, Adenosine receptor A2a; test: Displacement of [3H]CGS-21680 from human Adenosine A2A receptor expressed in CHO cells; format: cell-based
[7] = target: T5, Adenosine receptor A1 (Homo sapiens) (UniProt P30542); test: Inhibition of [3H]CCPA binding to human Adenosine A1 receptor expressed in CHO cells at 10 uM; format: cell-based
T5 sequence (whole entry): T1 sequence (P30542 whole entry)
Method in brief: as §1

T2 sequence (P29274 whole entry): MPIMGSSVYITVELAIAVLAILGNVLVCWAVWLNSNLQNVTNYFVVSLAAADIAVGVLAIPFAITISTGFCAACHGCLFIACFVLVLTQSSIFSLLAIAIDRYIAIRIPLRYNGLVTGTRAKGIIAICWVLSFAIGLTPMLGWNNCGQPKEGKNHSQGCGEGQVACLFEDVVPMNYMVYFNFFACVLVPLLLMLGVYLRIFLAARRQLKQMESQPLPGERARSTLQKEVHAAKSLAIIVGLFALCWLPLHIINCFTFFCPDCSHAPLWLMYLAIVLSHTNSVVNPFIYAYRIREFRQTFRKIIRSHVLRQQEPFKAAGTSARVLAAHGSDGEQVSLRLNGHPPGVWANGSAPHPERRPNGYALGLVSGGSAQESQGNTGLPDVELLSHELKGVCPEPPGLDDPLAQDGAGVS

Structure (SMILES)	Activity [1]	Ki (Adenosine receptor A1)	inhibition (Adenosine receptor A2a [2])	Ki (Adenosine receptor A3 [3])	Selectivity ratio [4]	Ki (Adenosine receptor A3 [5])	Ki (Adenosine receptor A2a [6])	inhibition [7]
CCNC(=O)[C@H]1O[C@@H](n2cnc3c(NC)nc(-n4cc(-c5ccccn5)nn4)nc32)[C@H](O)[C@@H]1O	< 50%	1640 nM	45%	1.8 nM	910	–	–	–
CNc1nc(N=[N+]=[N-])nc2c1ncn2[C@@H]1O[C@H](CO)[C@@H](O)[C@H]1O	< 50%	–	23%	–	–	–	–	–
CNc1nc(-n2cc(-c3ccccn3)nn2)nc2c1ncn2[C@@H]1O[C@H](CO)[C@@H](O)[C@H]1O	inactive	1970 nM	40%	10.3 nM	–	> 10000 nM	–	–
CCNC(=O)[C@H]1O[C@@H](n2cnc3c(NC)nc(-n4ccnn4)nc32)[C@H](O)[C@@H]1O	inactive	590 nM	18%	2.1 nM	–	–	–	–
CCCCc1cn(-c2nc(NC)c3ncn([C@@H]4O[C@H](C(=O)NCC)[C@@H](O)[C@H]4O)c3n2)nn1	inactive	750 nM	43%	5.6 nM	–	–	–	–
CNc1nc(-c2cn(Cc3ccccc3)nn2)nc2c1ncn2[C@@H]1O[C@H](CO)[C@@H](O)[C@H]1O	< 50%	770 nM	21%	53.9 nM	–	–	–	–
CNc1nc(-n2cc(-c3ccccc3)nn2)nc2c1ncn2[C@@H]1O[C@H](CO)[C@@H](O)[C@H]1O	inactive	–	5%	14.9 nM	–	–	–	36%
CCNC(=O)[C@H]1O[C@@H](n2cnc3c(NC)nc(-n4cc(Cc5ccccc5)nn4)nc32)[C@H](O)[C@@H]1O	50%	510 nM	33%	2.8 nM	–	–	–	–
CNc1nc(-n2ccnn2)nc2c1ncn2[C@@H]1O[C@H](CO)[C@@H](O)[C@H]1O	–	1000 nM	13%	10.4 nM	–	–	–	–
CCCOc1ccc(-c2cn(-c3nc(NC)c4ncn([C@@H]5O[C@H](CO)[C@@H](O)[C@H]5O)c4n3)nn2)cc1	< 50%	–	14%	25.2 nM	–	> 10000 nM	–	49%
CNc1nc(-c2cn(Cc3cccc(OC)c3)nn2)nc2c1ncn2[C@@H]1O[C@H](CO)[C@@H](O)[C@H]1O	< 50%	957 nM	43%	86.1 nM	–	–	–	–
CNc1nc(-c2cn(Cc3cccc(Cl)c3)nn2)nc2c1ncn2[C@@H]1O[C@H](CO)[C@@H](O)[C@H]1O	< 50%	956 nM	39%	81.1 nM	–	–	–	–
CCNC(=O)[C@H]1O[C@@H](n2cnc3c(NC)nc(N=[N+]=[N-])nc32)[C@H](O)[C@@H]1O	50%	–	18%	–	–	–	–	–

The next lines start with the values.

Activity [1]	Ki (Adenosine receptor A1)	inhibition (Adenosine receptor A2a [2])	Ki (Adenosine receptor A3 [3])	Selectivity ratio [4]	Ki (Adenosine receptor A3 [5])	Ki (Adenosine receptor A2a [6])	inhibition [7]	Structure (SMILES)
< 50%	2920 nM	18%	13.8 nM	–	–	–	–	CCc1cn(-c2nc(NC)c3ncn([C@@H]4O[C@H](CO)[C@@H](O)[C@H]4O)c3n2)nn1
inactive	1270 nM	14%	45 nM	–	–	–	–	CNc1nc(-n2cc(CCO)nn2)nc2c1ncn2[C@@H]1O[C@H](CO)[C@@H](O)[C@H]1O
inactive	–	23%	11.7 nM	72	–	–	–	CCCCc1cn(-c2nc(NC)c3ncn([C@@H]4O[C@H](CO)[C@@H](O)[C@H]4O)c3n2)nn1
–	830 nM	–	18 nM	–	–	6000 nM	–	COc1ccc(Cl)cc1CNc1nc(-n2cc(CC3CCCC3)nn2)nc2c1ncn2[C@@H]1O[C@H](CO)[C@@H](O)[C@H]1O
< 50%	1430 nM	16%	21.3 nM	67	–	–	–	CNc1nc(-n2cc(CC3CCCCC3)nn2)nc2c1ncn2[C@@H]1O[C@H](CO)[C@@H](O)[C@H]1O
< 50%	589 nM	20%	9.5 nM	–	1790 nM	–	–	CNc1nc(-n2cc(Cc3ccccc3)nn2)nc2c1ncn2[C@@H]1O[C@H](CO)[C@@H](O)[C@H]1O
< 50%	335 nM	39%	1.3 nM	260	312 nM	–	–	CNc1nc(-n2cc(CC3CCCC3)nn2)nc2c1ncn2[C@@H]1O[C@H](CO)[C@@H](O)[C@H]1O
< 50%	1250 nM	36%	11.5 nM	–	–	–	–	CCNC(=O)[C@H]1O[C@@H](n2cnc3c(NC)nc(-n4cc(CC5CCCC5)nn4)nc32)[C@H](O)[C@@H]1O
inactive	3800 nM	6%	117 nM	–	> 10000 nM	–	–	CNc1nc(-n2cc(CN(C)C)nn2)nc2c1ncn2[C@@H]1O[C@H](CO)[C@@H](O)[C@H]1O
